The target of assay [1] is T1, Muscarinic acetylcholine receptor M1 (Homo sapiens) (UniProt P11229).
T1 sequence (whole entry): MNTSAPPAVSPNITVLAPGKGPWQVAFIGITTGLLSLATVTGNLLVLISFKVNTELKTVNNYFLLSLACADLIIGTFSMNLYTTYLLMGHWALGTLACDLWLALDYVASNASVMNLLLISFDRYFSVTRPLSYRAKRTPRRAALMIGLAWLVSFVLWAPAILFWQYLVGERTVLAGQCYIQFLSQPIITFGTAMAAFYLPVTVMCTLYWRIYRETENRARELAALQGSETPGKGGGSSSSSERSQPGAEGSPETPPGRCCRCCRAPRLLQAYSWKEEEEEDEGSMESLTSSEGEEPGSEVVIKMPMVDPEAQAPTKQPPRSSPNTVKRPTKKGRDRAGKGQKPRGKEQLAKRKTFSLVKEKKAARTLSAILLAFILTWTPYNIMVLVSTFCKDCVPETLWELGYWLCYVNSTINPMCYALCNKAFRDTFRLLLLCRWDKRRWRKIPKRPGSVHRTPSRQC
Put plainly: Antagonist activity at muscarinic M1 receptor (unknown origin) expressed in HEK293T cells assessed as inhibition of UNC1679 calcium mobilization at 30 uM. To be noted: HEK-293T. It is filed as functional, cell-based. In outline: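 Test compound assayed for M1 antagonism at one concentration, 30 μM, scored as percent inhibition.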
(A change in cytosolic calcium serves as a functional read-out for many receptors and channels.)

Assay [2] deals with T2, Muscarinic acetylcholine receptor M1 (Homo sapiens, UniProt P11229).
T2 sequence (P11229 whole entry): T1 sequence (whole entry)
Put plainly: Antagonist activity at muscarinic M1 receptor (unknown origin) expressed in HEK293T cells assessed as inhibition of UNC1679 calcium mobilization. It counts as functional, cell-based, HEK-293T.

Here are results for two molecules from ChEMBL document CHEMBL2424619, “Small-molecule ligands of methyl-lysine binding proteins: optimization of selectivity for L3MBTL3” (J Med Chem, 2013).

Broadly, the inhibition is the percentage by which the read-out fell short of the control. As a reminder, the IC50 is the point on the concentration scale where inhibition reaches its midpoint.

As for `CCN1Cc2ccc(NC(=O)c3ccc(C(=O)N4CCC(C5CCCN5)CC4)cc3)cc2C1` (configuration not stated), in assay [1], the inhibition is less than 20%.

Turning to `O=C(c1ccc(C(=O)N2CCC(N3CCCC3)CC2)c(Nc2ccccc2)c1)N1CCC(N2CCCC2)CC1`, the IC50 in assay [2] came to 3.5 µM.
